ChEMBL document CHEMBL3611998, “Syntheses and studies of new forms of N-sulfonyloxy β-lactams as potential antibacterial agents and β-lactamase inhibitors” (Bioorg Med Chem, 2015)
Calls of active or inactive are those of the source. The calls are words filed in the database; no cut-off is given here.

How the values were obtained:
Bacillus spizizenii [1] = test: Antimicrobial activity against Bacillus subtilis ATCC 6633 at 2 mM incubated for 20 hrs by agar diffusion assay; type: functional; conditions: ATCC 6633, 20 h, read-out: DIZ
In short: (§1)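 The test solution was made as 20 mM in DMSO and diluted 10-fold in MeOH to 2 mM. Overnight LB cultures were adjusted to a 0.5 McFarland standard ([…] in 0.9% saline), and 0.1 mL was seeded into 34 mL Mueller-Hinton No. 2 agar at 47–50 °C. 50 μL was placed in 9.0 mm wells. Plates were incubated at 37 °C for 20 h, and inhibition zone diameters were measured by caliper.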

Pseudomonas aeruginosa [2] = test: Antimicrobial activity against Pseudomonas aeruginosa K799/61 at 2 mM incubated for 20 hrs by agar diffusion assay; type: functional; conditions: K799/61, 20 h, read-out: DIZ; in short: as §1
Mycolicibacterium vaccae [3] = test: Antimicrobial activity against Mycobacterium vaccae IMET 10670 at 2 mM incubated for 48 hrs by agar diffusion assay; type: functional; conditions: for zone of inhibition at 2000 µM: IMET 10670, 48 h, read-out: DIZ
In short: (§2)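 Seeded-agar well diffusion: 2 mM test solution (from 20 mM DMSO stock, diluted 10-fold in MeOH), 50 μL per 9.0 mm well. Inoculum was 0.1 mL of a 0.5 McFarland saline suspension ([…]) in 34 mL Mueller-Hinton No. 2 agar. Incubation was at 37 °C for 48 h, with plates photographed after 3 days. Zone diameters were measured by caliper.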

Pseudomonas aeruginosa [4] = test: Antimicrobial activity against wild type Pseudomonas aeruginosa K799 at 2 mM incubated for 20 hrs by agar diffusion assay; type: functional; conditions: K799, 20 h, read-out: DIZ; in short: as §1
Escherichia coli [5] = test: Antimicrobial activity against Escherichia coli DC2 assessed as very very unclear inhibition zone at 2 mM incubated for 20 hrs by agar diffusion assay; type: functional; conditions: DC2, 20 h, read-out: DIZ; in short: as §1
Escherichia coli [6] = test: Antimicrobial activity against Escherichia coli DC0 at 2 mM incubated for 20 hrs by agar diffusion assay; type: functional; conditions: for zone of inhibition at 2000 µM: DC0, 20 h, read-out: DIZ; in short: as §1
Burkholderia dolosa = test: Antimicrobial activity against Burkholderia dolosa at 2 mM incubated for 20 hrs by agar diffusion assay; type: functional; conditions: read-out: DIZ; in short: as §1
Staphylococcus aureus [7] = test: Antimicrobial activity against Staphylococcus aureus SG511 at 2 mM incubated for 20 hrs by agar diffusion assay; type: functional; conditions: for zone of inhibition at 2000 µM: SG511, 20 h, read-out: DIZ; in short: as §1
Micrococcus luteus [8] = test: Antimicrobial activity against Micrococcus luteus ATCC 10240 at 2 mM incubated for 20 hrs by agar diffusion assay; type: functional; conditions: for zone of inhibition at 2000 µM: ATCC 10240, 20 h, read-out: DIZ; in short: as §1
Acinetobacter baumannii [9] = test: Antimicrobial activity against Acinetobacter baumannii ATCC 17961 at 2 mM incubated for 20 hrs by agar diffusion assay; type: functional; conditions: for zone of inhibition at 2000 µM: ATCC 17961, 20 h, read-out: DIZ; in short: as §1
Micrococcus luteus [10] = test: Antimicrobial activity against Micrococcus luteus ATCC 10240 assessed as unclear inhibition zone at 2 mM incubated for 20 hrs by agar diffusion assay; type: functional; conditions: ATCC 10240, 20 h, read-out: DIZ; in short: as §1
Bacillus spizizenii [11] = test: Antimicrobial activity against Bacillus subtilis ATCC 6633 assessed as unclear inhibition zone at 2 mM incubated for 20 hrs by agar diffusion assay; type: functional; conditions: ATCC 6633, 20 h, read-out: DIZ; in short: as §1
Escherichia coli [12] = test: Antimicrobial activity against Escherichia coli DC2 at 2 mM incubated for 20 hrs by agar diffusion assay; type: functional; conditions: for zone of inhibition at 2000 µM: DC2, 20 h, read-out: DIZ; in short: as §1
Acinetobacter baumannii [13] = test: Antimicrobial activity against Acinetobacter baumannii ATCC 17961 assessed as unclear inhibition zone at 2 mM incubated for 20 hrs by agar diffusion assay; type: functional; conditions: ATCC 17961, 20 h, read-out: DIZ; in short: as §1
Bacillus spizizenii [14] = test: Antimicrobial activity against Bacillus subtilis ATCC 6633 assessed as very unclear inhibition zone at 2 mM incubated for 20 hrs by agar diffusion assay; type: functional; conditions: ATCC 6633, 20 h, read-out: DIZ; in short: as §1
Mycolicibacterium vaccae [15] = test: Antimicrobial activity against Mycobacterium vaccae IMET 10670 assessed as unclear inhibition zone at 2 mM incubated for 48 hrs by agar diffusion assay; type: functional; conditions: IMET 10670, 48 h, read-out: DIZ; in short: as §2
[16] = Inhibition of beta-lactamase CTX-M-14 (unknown origin) using nitrocefin substrate incubated for 10 mins
In short: (§3)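 Enzyme was preincubated with inhibitor at rt for 10 min in 50 mM sodium phosphate pH 7 with 0.1 mg/mL BSA. Inhibitor was tested at final concentrations of 160 μM to 3 nM (1:3 series, 8 points). Nitrocefin was then added at 50 μM, and hydrolysis was followed as OD 495 nm over time.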

[17] = Inhibition of beta-lactamase NDM1 (unknown origin) using imipenem substrate incubated for 10 mins
In short: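 NDM-1 was added as 50 μL of a 0.110 mg/mL solution and preincubated with inhibitor (final 160 μM to 3 nM, 8-point 1:3 series) for 10 min at rt. Buffer was 50 mM sodium phosphate pH 7 with 0.1 mg/mL BSA. 10 μM imipenem was then added, and its disappearance was monitored over time.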

[18] = Inhibition of beta-lactamase OXA-48 (unknown origin) using nitrocefin substrate incubated for 10 mins; in short: as §3
[19] = Inhibition of beta-lactamase SHV-12 (unknown origin) using nitrocefin substrate incubated for 10 mins
In short: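 SHV-12 was added as 50 μL of a 0.111 mg/mL solution and preincubated for 10 min at rt with inhibitor (final 160 μM to 3 nM, 1:3 dilutions). Buffer was 50 mM sodium phosphate pH 7 with 0.1 mg/mL BSA. Reaction was started with 10 μM nitrocefin and followed as OD 495 nm over time.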

[20] = Inhibition of beta-lactamase PAM-2035 (unknown origin) using nitrocefin substrate incubated for 10 mins
[21] = Inhibition of beta-lactamase KPC-2 (unknown origin) using nitrocefin substrate incubated for 10 mins; in short: as §3
[22] = Inhibition of beta-lactamase AmpC (unknown origin) using nitrocefin substrate incubated for 10 mins; in short: as §3
[23] = Inhibition of beta-lactamase VIM-1 (unknown origin) using nitrocefin substrate incubated for 10 mins
Micrococcus luteus [24] = test: Antimicrobial activity against Micrococcus luteus ATCC 10240 assessed as very unclear inhibition zone at 2 mM incubated for 20 hrs by agar diffusion assay; type: functional; conditions: ATCC 10240, 20 h, read-out: DIZ; in short: as §1
Staphylococcus aureus [25] = test: Antimicrobial activity against Staphylococcus aureus SG511 assessed as unclear inhibition zone at 2 mM incubated for 20 hrs by agar diffusion assay; type: functional; conditions: SG511, 20 h, read-out: DIZ; in short: as §1
Mycolicibacterium vaccae [26] = test: Antimicrobial activity against Mycobacterium vaccae IMET 10670 assessed as very unclear inhibition zone at 2 mM incubated for 48 hrs by agar diffusion assay; type: functional; conditions: IMET 10670, 48 h, read-out: DIZ; in short: as §2
Staphylococcus aureus [27] = test: Antimicrobial activity against Staphylococcus aureus SG511 assessed as very unclear inhibition zone at 2 mM incubated for 20 hrs by agar diffusion assay; type: functional; conditions: SG511, 20 h, read-out: DIZ; in short: as §1

| SMILES | zone of inhibition at 2000 µM (Bacillus spizizenii [1]) | zone of inhibition at 2000 µM (Pseudomonas aeruginosa [2]) | zone of inhibition at 2000 µM (Mycolicibacterium vaccae [3]) | zone of inhibition at 2000 µM (Pseudomonas aeruginosa [4]) | zone of inhibition at 2000 µM (Escherichia coli [5]) | zone of inhibition at 2000 µM (Burkholderia dolosa) | zone of inhibition at 2000 µM (Staphylococcus aureus [7]) | zone of inhibition at 2000 µM (Micrococcus luteus [8]) | zone of inhibition at 2000 µM (Acinetobacter baumannii [9]) | zone of inhibition at 2000 µM (Escherichia coli [12]) | zone of inhibition at 2000 µM (Escherichia coli [6]) | diameter of the inhibition zone (DIZ) (Staphylococcus aureus [7]) | further results |
| --- | --- | --- | --- | --- | --- | --- | --- | --- | --- | --- | --- | --- | --- |
| CN(C)c1cccc2c(S(=O)(=O)ON3C(=O)CC3CBr)cccc12 (centres undefined) | 0 mm | 0 mm | 16 mm | 0 mm | 14 mm | 0 mm | 13 mm | 12 mm | 0 mm |  |  |  | diameter of the inhibition zone (DIZ) (Escherichia coli [6]): Active |
| Cc1ccc(S(=O)(=O)ON2C(=O)CC2Cn2cc(CNC(=O)c3cc(C(F)(F)F)ccc3Cl)nn2)cc1 (centres undefined) |  | 0 mm | 0 mm | 0 mm |  | 0 mm |  |  |  | 0 mm | 0 mm | Active | zone of inhibition at 2000 µM (Micrococcus luteus [10]): 13 mm; zone of inhibition at 2000 µM (Bacillus spizizenii [11]): 13 mm; zone of inhibition at 2000 µM (Acinetobacter baumannii [13]): 13 mm |
| Cc1ccc(S(=O)(=O)ON2C(=O)CC2CBr)cc1 (centres undefined) |  | 0 mm |  | 0 mm | 13 mm | 0 mm |  |  |  |  | 0 mm | Active | zone of inhibition at 2000 µM (Bacillus spizizenii [14]): 11 mm; zone of inhibition at 2000 µM (Mycolicibacterium vaccae [15]): 17 mm; diameter of the inhibition zone (DIZ) (Micrococcus luteus [8]): Active; diameter of the inhibition zone (DIZ) (Acinetobacter baumannii [9]): Active |
| O=C1CC(CBr)N1OS(=O)(=O)c1ccc2ccccc2c1 (centres undefined) | 13 mm | 0 mm | 17 mm | 0 mm | 15 mm | 0 mm | 13 mm | 12 mm | 0 mm |  | 0 mm |  | Ki [16]: > 160 µM; Ki [17]: > 160 µM; Ki [18]: > 160 µM; zone of inhibition at 2000 µM (Bacillus spizizenii [11]): 17 mm; Ki [19]: 0.19 µM; Ki [20]: > 160 µM; Ki [21]: > 160 µM; Ki [22]: > 160 µM; Ki [23]: > 160 µM |
| COc1ccc(S(=O)(=O)ON2C(=O)CC2CBr)cc1 (centres undefined) |  | 0 mm |  | 0 mm | 15 mm | 0 mm | 0 mm | 0 mm | 0 mm |  | 0 mm |  | zone of inhibition at 2000 µM (Bacillus spizizenii [14]): 11 mm; zone of inhibition at 2000 µM (Mycolicibacterium vaccae [15]): 17 mm |
| Cc1ccc(S(=O)(=O)ON2C(=O)CC2CSC2=NCCS2)cc1 (centres undefined) | 0 mm | 0 mm |  | 0 mm | 14 mm | 0 mm |  | 0 mm | 0 mm |  | 0 mm | Active | diameter of the inhibition zone (DIZ) (Mycolicibacterium vaccae [3]): Active |
| O=C1CC(CBr)N1OS(=O)(=O)c1ccc([N+](=O)[O-])cc1 (centres undefined) | 14 mm | 0 mm | 0 mm | 0 mm | 14 mm | 0 mm |  | 0 mm | 11 mm |  | 0 mm | Active |  |
| CC(C)c1cc(C(C)C)c(S(=O)(=O)ON2C(=O)CC2CBr)c(C(C)C)c1 (centres undefined) | 0 mm | 0 mm |  | 0 mm |  | 0 mm | 0 mm |  | 0 mm |  | 0 mm |  | Ki [16]: > 160 µM; zone of inhibition at 2000 µM (Micrococcus luteus [24]): 19 mm; Ki [17]: > 160 µM; Ki [18]: > 160 µM; zone of inhibition at 2000 µM (Mycolicibacterium vaccae [15]): 14 mm; Ki [19]: > 160 µM; Ki [20]: > 160 µM; diameter of the inhibition zone (DIZ) (Escherichia coli [12]): Active; Ki [21]: > 160 µM; Ki [22]: > 160 µM |
| O=C1CC(CBr)N1OS(=O)(=O)c1cccs1 (centres undefined) | 0 mm | 0 mm | 0 mm | 0 mm | 16 mm | 0 mm | 0 mm | 0 mm | 0 mm |  | 0 mm |  |  |
| CCOC(=O)c1cn(CC2CC(=O)N2OS(=O)(=O)c2ccc(C)cc2)nn1 (centres undefined) |  | 0 mm | 0 mm | 0 mm |  | 0 mm | 0 mm | 0 mm | 0 mm | 0 mm | 0 mm |  | zone of inhibition at 2000 µM (Bacillus spizizenii [14]): 15 mm |
| O=C1CC(CBr)N1OS(=O)(=O)c1cccc2ccccc12 (centres undefined) | 12 mm | 0 mm |  | 0 mm |  | 0 mm |  |  | 0 mm | 0 mm | 0 mm |  | Ki [16]: > 160 µM; zone of inhibition at 2000 µM (Staphylococcus aureus [25]): 14 mm; Ki [17]: > 160 µM; Ki [18]: 4.67 µM; zone of inhibition at 2000 µM (Micrococcus luteus [10]): 13.5 mm; zone of inhibition at 2000 µM (Mycolicibacterium vaccae [26]): 16 mm; Ki [19]: 0.198 µM; Ki [20]: > 160 µM; Ki [21]: > 160 µM; Ki [22]: > 160 µM |
| Cc1ccc(S(=O)(=O)ON2C(=O)CC2Cn2cc(CNC(=O)c3ccccc3)nn2)cc1 (centres undefined) | 0 mm | 0 mm | 0 mm | 0 mm |  | 0 mm | 0 mm | 0 mm | 0 mm | 0 mm | 0 mm |  |  |
| O=C1CC(CBr)N1OS(=O)(=O)c1ccc([N+](=O)[O-])cc1[N+](=O)[O-] (centres undefined) | 22 mm | 0 mm | 32 mm | 0 mm | 15 mm | 0 mm |  |  | 0 mm |  | 0 mm |  | zone of inhibition at 2000 µM (Micrococcus luteus [24]): 16 mm; zone of inhibition at 2000 µM (Staphylococcus aureus [25]): 14 mm; zone of inhibition at 2000 µM (Staphylococcus aureus [27]): 23 mm |
